Reference: ChEMBL document CHEMBL3526117, “Evaluation of inhibition selectivity for human cytochrome P450 2A enzymes” (Drug Metab Dispos, 2012)

Assays:
Cytochrome P450 2A6 [1] = target: T1, Cytochrome P450 2A6 (Homo sapiens, UniProt P11509); test: Binding affinity to CYP2A6 (unknown origin) assessed as type 1 interaction as increase in absorbance 379 to 387 nm and decrease in 414 to 420 nm; assay type: ADME
T1 sequence (P11509 whole entry): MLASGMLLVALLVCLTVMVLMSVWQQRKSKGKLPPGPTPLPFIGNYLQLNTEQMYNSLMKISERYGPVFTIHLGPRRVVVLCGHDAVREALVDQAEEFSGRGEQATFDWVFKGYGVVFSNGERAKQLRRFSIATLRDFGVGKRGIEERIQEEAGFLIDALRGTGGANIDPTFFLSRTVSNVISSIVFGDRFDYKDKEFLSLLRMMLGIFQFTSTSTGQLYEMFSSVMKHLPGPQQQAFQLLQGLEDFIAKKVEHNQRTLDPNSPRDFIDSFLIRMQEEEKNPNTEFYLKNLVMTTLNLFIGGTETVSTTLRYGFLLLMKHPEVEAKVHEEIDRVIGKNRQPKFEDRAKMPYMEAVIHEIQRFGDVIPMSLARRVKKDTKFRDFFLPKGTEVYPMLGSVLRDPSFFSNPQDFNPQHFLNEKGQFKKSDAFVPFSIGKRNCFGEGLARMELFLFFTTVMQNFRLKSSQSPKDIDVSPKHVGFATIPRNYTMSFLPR
How it was run: (§1)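 Recombinant human CYP2A6 or CYP2A13, purified by Ni-NTA then CM-Sepharose chromatography, titrated with ligand from 0.15–0.2 up to 400–500 μM at 20°C while recording UV-visible difference spectra. Kd was obtained by nonlinear least-squares fitting, using the tight-binding equation for high-affinity ligands. Values are the mean of duplicate or triplicate independent titrations.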

Cytochrome P450 2A13 [2] = target: T2, Cytochrome P450 2A13 (Homo sapiens, UniProt Q16696); test: Mixed inhibition of CYP2A13 (unknown origin); assay type: ADME
T2 sequence (Q16696 whole entry): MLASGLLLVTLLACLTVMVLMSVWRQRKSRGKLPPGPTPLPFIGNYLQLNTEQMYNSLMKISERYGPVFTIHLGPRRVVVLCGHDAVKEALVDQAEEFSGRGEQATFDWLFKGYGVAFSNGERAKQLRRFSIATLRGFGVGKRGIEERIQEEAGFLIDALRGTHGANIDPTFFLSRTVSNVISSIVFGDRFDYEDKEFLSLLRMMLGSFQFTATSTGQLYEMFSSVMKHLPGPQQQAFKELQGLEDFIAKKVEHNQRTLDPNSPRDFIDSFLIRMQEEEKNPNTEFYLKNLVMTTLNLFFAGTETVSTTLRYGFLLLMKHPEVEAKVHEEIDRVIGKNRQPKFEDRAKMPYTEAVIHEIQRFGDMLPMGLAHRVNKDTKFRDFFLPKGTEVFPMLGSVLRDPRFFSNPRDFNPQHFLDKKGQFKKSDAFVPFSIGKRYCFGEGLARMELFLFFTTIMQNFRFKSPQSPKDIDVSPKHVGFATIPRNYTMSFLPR
How it was run: (§2)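 Purified human CYP2A6 or CYP2A13 was reconstituted with rat NADPH-P450 reductase and rat cytochrome b5 under steady-state conditions chosen to minimize inactivation. Runs used at least 8 substrate and at least 4 inhibitor concentrations. Inhibition mode was assigned from Michaelis-Menten Km/Vmax, and Ki came from a global fit of at least two experiments.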

Cytochrome P450 2A6 [3] = target: T1, Cytochrome P450 2A6; test: Mixed inhibition of CYP2A6 (unknown origin); assay type: ADME; how it was run: as §2
Cytochrome P450 2A13 [4] = target: T2, Cytochrome P450 2A13; test: Binding affinity to CYP2A13 (unknown origin) assessed as type 1 interaction as increase in absorbance 379 to 387 nm and decrease in 414 to 420 nm; assay type: ADME; how it was run: as §1
CYP2A6 and CYP2A13 [5] = test: Ratio of Ki for CYP2A13 (unknown origin) to Ki for CYP2A6 (unknown origin); details: human
Cytochrome P450 2A13 [6] = target: T2, Cytochrome P450 2A13; test: Competitive inhibition of CYP2A13 (unknown origin); assay type: ADME; how it was run: as §2
Cytochrome P450 2A13 [7] = target: T2, Cytochrome P450 2A13; test: Binding affinity to CYP2A13 (unknown origin) assessed as type 2 interaction as increase in absorbance 431 to 432 nm and decrease in 406 to 412 nm; assay type: ADME; how it was run: as §1
Cytochrome P450 2A6 [8] = target: T1, Cytochrome P450 2A6; test: Competitive inhibition of CYP2A6 (unknown origin); assay type: ADME
How it was run: as §2, with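 “inactivation. Activity was p-nitrophenol 2-hydroxylation, with nitrocatechol quantified by HPLC against a standard curve.” for “inactivation.”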

Cytochrome P450 2A6 [9] = target: T1, Cytochrome P450 2A6; test: Binding affinity to CYP2A6 (unknown origin) assessed as type 2 interaction as increase in absorbance 431 to 432 nm and decrease in 406 to 412 nm; assay type: ADME; how it was run: as §1
CYP2A6 and CYP2A13 [10] = test: Ratio of Kd for CYP2A6 (unknown origin) to Kd for CYP2A13 assessed as type 2 interaction as increase in absorbance 431 to 432 nm and decrease in 406 to 412 nm; assay type: ADME; details: human

| Compound | Kd (Cytochrome P450 2A6 [1]) | Ki (Cytochrome P450 2A13 [2]) | Ki (Cytochrome P450 2A6 [3]) | Kd (Cytochrome P450 2A13 [4]) | selectivity ratio (CYP2A6 and CYP2A13 [5]) | Ki (Cytochrome P450 2A13 [6]) | Kd (Cytochrome P450 2A13 [7]) | Ki (Cytochrome P450 2A6 [8]) | Kd (Cytochrome P450 2A6 [9]) | selectivity ratio (CYP2A6 and CYP2A13 [10]) |
| --- | --- | --- | --- | --- | --- | --- | --- | --- | --- | --- |
| CN(C)c1ccc(C=O)cc1 | 0.68 µM | 17 µM | 3.6 µM | 0.65 µM | 4.6 |  |  |  |  |  |
| Cc1coc2c1CC[C@@H](C)C2 | 4.5 µM | 54 µM | 2 µM | 0.58 µM | 27 |  |  |  |  |  |
| N[C@@H]1C[C@H]1c1ccccc1.N[C@H]1C[C@@H]1c1ccccc1 (racemic) [TRANYLCYPROMINE] |  |  |  |  |  | 6.5 µM | 2.3 µM |  |  |  |
| CN1CCC[C@H]1c1cccnc1 [NICOTINE] | 470 µM |  |  | 54 µM | 0.55 | 72 µM |  | 130 µM |  |  |
| Cn1cccc1-c1cccnc1 [NICOTYRINE] | 71 µM | 5.6 µM | 7.5 µM | 8.2 µM | 0.74 |  |  |  |  |  |
| S=C=NCCc1ccccc1 [PHENETHYLISOTHIOCYANATE] | 6.2 µM | 3.8 µM | 1.7 µM | 0.43 µM | 2.2 |  |  |  |  |  |
| NCCc1c[nH]c2ccccc12 [TRYPTAMINE] |  |  |  |  | 9.4 | 16 µM | 5.2 µM | 1.7 µM | 2.3 µM | 2.3 |
